Test results taken from ChEMBL document CHEMBL4304758, “Development of Peptide-Based Sirtuin Defatty-Acylase Inhibitors Identified by the Fluorescence Probe, SFP3, That Can Efficiently Measure Defatty-Acylase Activity of Sirtuin” (J Med Chem, 2019).
The source made the active and inactive calls. No cut-off for these calls is given here. Non-standard residues stand in square brackets, D forms with d. Residues, ends and D or L forms follow the SMILES beside them. *: point of attachment. Lys(thiomyristoyl) = CCCCCCCCCCCCCC(=S)NCCCC[C@H](N)C(=O)O; X4 = CN(C)c1ccc(/N=N/c2ccc(CC(=O)*)cc2)cc1; X1 = O=C(Cc1ccc(/N=N/c2ccc(O)cc2)cc1)*

How the values were obtained:
[1] = biological target: T1, NAD-dependent protein deacetylase sirtuin-2 (Homo sapiens) (UniProt Q8IXJ6); test: Inhibition of recombinant human SIRT2 defatty-acylase activity using SFP3 as substrate measured at 5 mins interval for 60 mins in presence of NAD+ by fluorescence assay
T1 sequence (whole entry): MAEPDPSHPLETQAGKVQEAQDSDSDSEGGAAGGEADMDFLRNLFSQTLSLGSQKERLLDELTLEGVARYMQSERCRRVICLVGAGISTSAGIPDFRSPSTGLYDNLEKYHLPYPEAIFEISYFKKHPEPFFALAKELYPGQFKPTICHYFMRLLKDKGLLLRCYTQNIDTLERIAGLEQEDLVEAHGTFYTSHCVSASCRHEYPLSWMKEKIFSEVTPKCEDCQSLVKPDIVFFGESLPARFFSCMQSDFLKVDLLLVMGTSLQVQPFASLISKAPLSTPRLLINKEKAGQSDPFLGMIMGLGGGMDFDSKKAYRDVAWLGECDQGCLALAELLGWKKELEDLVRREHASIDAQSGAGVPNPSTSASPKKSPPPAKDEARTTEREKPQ

[2] = biological target: T1, NAD-dependent protein deacetylase sirtuin-2 (Homo sapiens); test: Inhibition of recombinant human SIRT2 demyristoylase activity using H4K16-Myr as substrate measured after 2 hrs in presence of NAD+ by HPLC analysis
In short: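 H4K16-Myr at 100 μM with 500 μM NAD⁺ and 175 nM SIRT2 in Tris-HCl pH 8.0/NaCl/Triton buffer without DTT, 0.5% DMSO, 2 h at 37 °C. Inhibitors at 0.1–10 μM; AGK2 at 50 μM, NAM at 500 μM. Stopped with HCl/MeOH. Demyristoylated H4K16 product measured by HPLC at 280 nm. Percent inhibition, n = 3.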

[3] = biological target: T1, NAD-dependent protein deacetylase sirtuin-2 (Homo sapiens); test: Inhibition of recombinant human SIRT2 deacylation activity using H4K16-Ac as substrate measured after 30 mins in presence of NAD+ by HPLC analysis
In short: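 H4K16-Ac peptide at 100 μM with 500 μM NAD⁺ and 175 nM SIRT2 in Tris-HCl pH 8.0/NaCl/Triton buffer lacking DTT, 0.5% DMSO, 30 min at 37 °C. Inhibitors at 0.01–10 μM. Stopped with HCl in MeOH. Deacetylated product quantified by reversed-phase HPLC at 280 nm.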

[4] = biological target: NAD-dependent protein deacylase sirtuin-6 (Homo sapiens) (UniProt Q8N6T7); test: Inhibition of recombinant human N-terminal polyhis-tagged SIRT6 (1 to 355 residues) defatty-acylase activity expressed in Escherichia coli at 2 uM using SFP3 as substrate measured at 5 mins interval for 60 mins in presence of NAD+ by fluorescence assay relative to control
Chain of NAD-dependent protein deacylase sirtuin-6 (Homo sapiens) (Q8N6T7 whole entry, the tested form may be a part): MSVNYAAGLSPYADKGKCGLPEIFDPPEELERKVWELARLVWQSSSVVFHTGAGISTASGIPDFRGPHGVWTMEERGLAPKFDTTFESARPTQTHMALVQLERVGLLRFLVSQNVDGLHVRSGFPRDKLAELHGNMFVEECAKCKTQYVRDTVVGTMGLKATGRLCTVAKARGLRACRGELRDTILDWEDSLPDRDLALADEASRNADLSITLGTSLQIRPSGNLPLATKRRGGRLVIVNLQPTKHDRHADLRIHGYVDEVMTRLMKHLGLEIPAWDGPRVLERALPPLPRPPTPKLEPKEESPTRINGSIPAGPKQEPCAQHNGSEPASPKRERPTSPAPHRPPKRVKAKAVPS

[5] = tested on: HeLa; test: Cytotoxicity against human HeLa cells assessed as reduction in cell viability at 50 uM measured after 72 hrs by CCK8 assay; type: functional, cell-based
In short: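 HeLa cells, 1.0 × 10⁴ per well on PLL-coated plates, grown overnight in DMEM with 10% FBS and penicillin/streptomycin, 37 °C, 5% CO₂. Compounds added in DMEM (2% DMSO stock), range 1.56–50 μM final, for 72 h. CCK-8 reagent then 2 h at 37 °C, absorbance read at 450 nm. DMSO control.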

[6] = biological target: T1, NAD-dependent protein deacetylase sirtuin-2 (Homo sapiens); test: Non-competitive inhibition of recombinant human SIRT2 defatty-acylase activity at 15 to 30 nM using SFP3 as substrate measured at 1 min interval for 30 mins in presence of varying levels of NAD+ by Michaelis-Menten plot analysis
[7] = biological target: T1, NAD-dependent protein deacetylase sirtuin-2 (Homo sapiens); test: Time-dependent inhibition of recombinant human SIRT2 defatty-acylase activity at 15.6 to 250 nM using SFP3 as substrate measured at 5 mins interval for 60 mins in presence of NAD+ by fluorescence assay
[8] = biological target: T1, NAD-dependent protein deacetylase sirtuin-2 (Homo sapiens); test: Inhibition of recombinant human SIRT2 defatty-acylase activity at 2 uM using SFP3 as substrate measured at 5 mins interval for 60 mins in presence of NAD+ by fluorescence assay relative to control
[9] = biological target: T1, NAD-dependent protein deacetylase sirtuin-2 (Homo sapiens); test: Inhibition of recombinant human SIRT2 demyristoylase activity at 1 uM using p53(Myr)-AMC as substrate measured after 3 hrs in presence of NAD+ and trypsin by fluorescence assay relative to control
[10] = biological target: T2, NAD-dependent protein deacetylase sirtuin-1 (Homo sapiens) (UniProt Q96EB6); test: Inhibition of recombinant human C-terminal His6-tagged SIRT1 (Met1 to Ser747 residues) defatty-acylase activity expressed in Escherichia coli at 2 uM using SFP3 as substrate measured at 5 mins interval for 60 mins in presence of NAD+ by fluorescence assay relative to control
T2 sequence (whole entry): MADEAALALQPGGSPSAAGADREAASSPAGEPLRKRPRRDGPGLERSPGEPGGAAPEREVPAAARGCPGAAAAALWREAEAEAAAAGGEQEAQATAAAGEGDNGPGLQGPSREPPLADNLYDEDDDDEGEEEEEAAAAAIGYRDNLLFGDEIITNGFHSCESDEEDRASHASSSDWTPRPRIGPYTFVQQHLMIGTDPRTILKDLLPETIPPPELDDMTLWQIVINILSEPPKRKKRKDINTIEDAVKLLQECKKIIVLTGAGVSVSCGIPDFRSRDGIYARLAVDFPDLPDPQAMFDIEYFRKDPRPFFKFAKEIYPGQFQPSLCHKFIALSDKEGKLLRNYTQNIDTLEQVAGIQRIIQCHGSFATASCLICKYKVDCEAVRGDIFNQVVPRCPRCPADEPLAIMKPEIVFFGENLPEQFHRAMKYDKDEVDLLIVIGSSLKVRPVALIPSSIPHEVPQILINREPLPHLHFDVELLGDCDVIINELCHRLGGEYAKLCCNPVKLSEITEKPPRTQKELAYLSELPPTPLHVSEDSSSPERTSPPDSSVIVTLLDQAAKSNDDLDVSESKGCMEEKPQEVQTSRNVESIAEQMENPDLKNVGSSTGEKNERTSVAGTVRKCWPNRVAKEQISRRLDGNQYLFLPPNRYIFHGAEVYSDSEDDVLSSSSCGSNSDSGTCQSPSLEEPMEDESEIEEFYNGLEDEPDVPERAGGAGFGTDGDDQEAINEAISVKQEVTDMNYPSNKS

[11] = biological target: T3, NAD-dependent protein deacetylase sirtuin-3, mitochondrial (Homo sapiens) (UniProt Q9NTG7); test: Inhibition of recombinant human SIRT3 (118 to 399 residues) defatty-acylase activity expressed in Escherichia coli at 2 uM using SFP3 as substrate measured at 5 mins interval for 60 mins in presence of NAD+ by fluorescence assay relative to control
T3 sequence (whole entry): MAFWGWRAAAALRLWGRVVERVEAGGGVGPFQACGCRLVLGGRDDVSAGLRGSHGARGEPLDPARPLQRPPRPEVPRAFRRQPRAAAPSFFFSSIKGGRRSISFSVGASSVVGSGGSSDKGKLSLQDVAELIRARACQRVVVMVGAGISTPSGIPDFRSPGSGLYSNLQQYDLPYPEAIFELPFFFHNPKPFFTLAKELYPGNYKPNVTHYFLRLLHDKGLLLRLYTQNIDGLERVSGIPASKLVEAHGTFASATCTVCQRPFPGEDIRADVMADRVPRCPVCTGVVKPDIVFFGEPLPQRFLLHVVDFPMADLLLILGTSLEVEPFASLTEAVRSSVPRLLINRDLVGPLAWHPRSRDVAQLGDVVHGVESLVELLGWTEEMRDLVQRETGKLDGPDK
In short: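 SIRT3 at 60 nM final with 2.5 μM SFP3 and 500 μM NAD⁺ in Tris-HCl pH 8.0, 150 mM NaCl, 1 mM DTT, 0.05% Triton X-100. Final DMSO 0.2%, or 0.5% for AGK2/NAM. Fluorescence Ex 485/Em 535 nm every 5 min for 60 min at 37 °C. n = 3.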

[12] = biological target: T2, NAD-dependent protein deacetylase sirtuin-1 (Homo sapiens); test: Inhibition of recombinant human C-terminal His6-tagged SIRT1 (Met1 to Ser747 residues) demyristoylase activity expressed in Escherichia coli at 1 uM using p53(Myr)-AMC as substrate measured after 3 hrs in presence of NAD+ and trypsin by fluorescence assay relative to control
In short: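 SIRT1 at 14 nM final with 50 μM p53(Myr)-AMC and 500 μM NAD⁺ in Tris-HCl pH 8.0/NaCl/DTT/Triton buffer, 0.5% DMSO, 3 h at room temperature. Trypsin (100 nM final) plus nicotinamide (1 mM final) then added. Fluorescence Ex 355/Em 460 nm read every 5 min for 20 min at 37 °C. n = 3.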

[13] = biological target: T3, NAD-dependent protein deacetylase sirtuin-3, mitochondrial (Homo sapiens); test: Inhibition of recombinant human SIRT3 (118 to 399 residues) demyristoylase activity expressed in Escherichia coli at 1 uM using p53(Myr)-AMC as substrate measured after 3 hrs in presence of NAD+ and trypsin by fluorescence assay relative to control
In short: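 SIRT3 at 120 nM with 50 μM p53(Myr)-AMC and 500 μM NAD⁺ in Tris-HCl pH 8.0/NaCl/DTT/Triton buffer, 0.5% DMSO, 3 h at room temperature. Trypsin (100 nM) plus nicotinamide (1 mM) then added. Fluorescence Ex 355/Em 460 nm every 5 min for 20 min at 37 °C. n = 3.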

[14] = biological target: T1, NAD-dependent protein deacetylase sirtuin-2 (Homo sapiens); test: Inhibition of recombinant human SIRT2 deacylation activity at 1 uM using Fluor de Lys Sirt2 as substrate measured at 5 mins interval for 30 mins in presence of NAD+ by fluorescence assay relative to control

Structure (SMILES) | inhibition [2] | inhibition [3] | inhibition [4] | inhibition [6] | Activity [5] | further results
O=C(Cc1ccc(/N=N/c2ccccc2)cc1)NCCCC[C@H](NC(=O)OCC1c2ccccc2-c2ccccc21)C(=O)O |  |  |  |  |  | inhibition [1]: inactive
CC[C@H](C)[C@H](NC(=O)[C@H](CCCNC(=N)N)NC(C)=O)C(=O)N[C@@H](CCCCNC(=O)Cc1ccc(/N=N/c2ccc(O)cc2)cc1)C(=O)N[C@@H](CCCNC(=N)N)C(=O)N[C@@H](Cc1ccc(O)cc1)C(N)=O (Ac-RIK(X1)RY-NH2) | Dose-dependent effect | Dose-dependent effect | 43% | Active | inactive | 
CCCCCCCCCCCCCC(=S)NCCCC[C@H](NC(=O)[C@@H](NC(=O)[C@H](CCCNC(=N)N)NC(C)=O)[C@@H](C)CC)C(=O)N[C@@H](CCCNC(=N)N)C(=O)N[C@@H](Cc1ccc(O)cc1)C(N)=O (Ac-RI[Lys(thiomyristoyl)]RY-NH2) | Dose-dependent effect | Dose-dependent effect |  | Active | inactive | 

The next lines start with results.

inhibition [2] | inhibition [3] | inhibition [4] | inhibition [6] | Structure (SMILES) | Activity [5] | further results
 |  | 40% |  | CC[C@H](C)[C@H](NC(=O)[C@H](CCCNC(=N)N)NC(C)=O)C(=O)N[C@@H](CCCCNC(=O)Cc1ccc(/N=N/c2ccc(N(C)C)cc2)cc1)C(=O)N[C@@H](CCCNC(=N)N)C(=O)N[C@@H](Cc1ccc(O)cc1)C(N)=O (Ac-RIK(X4)RY-NH2) |  | TDI [7]: Active
 |  | -3.5% |  | CCCCCCCCCCCCCC(=O)NCCCC[C@H](NC(=O)OCc1ccccc1)C(=O)Nc1ccccc1 |  | inhibition [8]: 2.8%; inhibition [9]: 5.2%; inhibition [10]: -0.59%; inhibition [11]: -2.3%; inhibition [12]: 1.7%; inhibition [13]: 1.7%; inhibition [14]: 42%
